Measurements published in ChEMBL document CHEMBL1131065, “1,4- and 2,6-disubstituted amidoanthracene-9,10-dione derivatives as inhibitors of human telomerase” (J Med Chem, 1998).
Activity calls are given as the source filed them. The calls are words filed in the database; no cut-off is given here.

Biological target: Telomerase reverse transcriptase (Homo sapiens, UniProt O14746)
Assay: Inhibition of telomerase activity
Details: not given
Summary of the method: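 Modified cell-free TRAP using CHAPS lysate of exponentially growing A2780 cells. Protein (0.04 µg) incubated with TS primer, 50 µM dNTPs and [α-32P]dCTP in TRAP buffer (pH 8.3) ± compound at 1–50 µM for 20 min at 25 °C. Telomerase heat-killed at 80 °C, then 31-cycle PCR with CX primer and Taq. Products read by denaturing gel/phosphorimaging or TCA filter scintillation counting. IC50 taken relative to controls.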

Chain of Telomerase reverse transcriptase (O14746 whole entry): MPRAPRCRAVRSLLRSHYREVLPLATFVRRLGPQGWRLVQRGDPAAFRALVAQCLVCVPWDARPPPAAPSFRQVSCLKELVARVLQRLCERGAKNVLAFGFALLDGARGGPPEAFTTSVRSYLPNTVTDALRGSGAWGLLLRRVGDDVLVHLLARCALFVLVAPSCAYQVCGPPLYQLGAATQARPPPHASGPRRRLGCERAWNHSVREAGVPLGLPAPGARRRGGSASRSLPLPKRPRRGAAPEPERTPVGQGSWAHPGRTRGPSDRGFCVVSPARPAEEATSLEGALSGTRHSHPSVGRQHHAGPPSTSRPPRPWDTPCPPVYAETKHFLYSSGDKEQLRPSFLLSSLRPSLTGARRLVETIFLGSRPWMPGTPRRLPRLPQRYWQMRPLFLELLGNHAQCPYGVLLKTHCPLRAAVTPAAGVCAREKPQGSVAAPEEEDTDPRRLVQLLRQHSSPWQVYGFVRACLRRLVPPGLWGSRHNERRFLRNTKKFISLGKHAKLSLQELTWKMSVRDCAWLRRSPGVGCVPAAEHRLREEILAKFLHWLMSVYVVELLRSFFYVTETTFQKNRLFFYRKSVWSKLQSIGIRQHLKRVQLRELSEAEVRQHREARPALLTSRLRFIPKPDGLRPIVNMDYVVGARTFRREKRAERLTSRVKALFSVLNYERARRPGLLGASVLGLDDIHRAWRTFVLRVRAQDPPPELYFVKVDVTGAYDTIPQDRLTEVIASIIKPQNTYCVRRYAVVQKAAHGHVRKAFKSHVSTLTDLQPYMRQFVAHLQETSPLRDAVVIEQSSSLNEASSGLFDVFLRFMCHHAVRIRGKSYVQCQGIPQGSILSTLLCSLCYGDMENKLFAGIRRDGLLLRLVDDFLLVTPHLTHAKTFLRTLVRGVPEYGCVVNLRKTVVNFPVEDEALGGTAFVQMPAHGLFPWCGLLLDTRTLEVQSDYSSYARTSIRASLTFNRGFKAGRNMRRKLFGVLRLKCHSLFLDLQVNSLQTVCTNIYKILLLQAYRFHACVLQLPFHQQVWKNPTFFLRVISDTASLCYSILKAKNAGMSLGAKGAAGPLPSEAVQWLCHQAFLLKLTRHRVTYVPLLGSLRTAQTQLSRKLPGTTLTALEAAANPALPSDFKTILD

Structure (SMILES) | IC50 [µM]
C[N+]1(CCC(=O)Nc2ccc(NC(=O)CC[N+]3(C)CCOCC3)c3c2C(=O)c2ccccc2C3=O)CCOCC1 | 34.5
O=C(CCN1CCCCC1)Nc1ccc2c(c1)C(=O)c1ccc(NC(=O)CCN3CCCCC3)cc1C2=O | 4.5
O=C(CN1CCOCC1)Nc1ccc2c(c1)C(=O)c1ccc(NC(=O)CN3CCOCC3)cc1C2=O | > 50
O=C(CCN1CCOCC1)Nc1ccc(NC(=O)CCN2CCOCC2)c2c1C(=O)c1ccccc1C2=O | 33.5
C[N+]1(CCC(=O)Nc2ccc(NC(=O)CC[N+]3(C)CCCCC3CO)c3c2C(=O)c2ccccc2C3=O)CCCCC1CO (configuration not stated) | 9.4
O=C(CCN1CCN(CCO)CC1)Nc1ccc2c(c1)C(=O)c1ccc(NC(=O)CCN3CCN(CCO)CC3)cc1C2=O | 16.5
O=C(CCN1CCOCC1)Nc1ccc2c(c1)C(=O)c1ccc(NC(=O)CCN3CCOCC3)cc1C2=O | > 50
C[N+](C)(C)CCC(=O)Nc1ccc2c(c1)C(=O)c1ccc(NC(=O)CC[N+](C)(C)C)cc1C2=O | 17.3
CCCN(CCC)CCC(=O)Nc1ccc(NC(=O)CCN(CCC)CCC)c2c1C(=O)c1ccccc1C2=O | 50
C[N+]1(CCC(=O)Nc2ccc(NC(=O)CC[N+]3(C)CCCCC3)c3c2C(=O)c2ccccc2C3=O)CCCCC1 | 11.1
CCCN(CCC)CCC(=O)Nc1ccc2c(c1)C(=O)c1ccc(NC(=O)CCN(CCC)CCC)cc1C2=O | > 50
O=C(CN1CCCCC1)Nc1ccc2c(c1)C(=O)c1ccc(NC(=O)CN3CCCCC3)cc1C2=O | > 50

Biological target: DNA polymerase I, thermostable (Thermus aquaticus) (UniProt P19821)
Assay: Inhibition of Taq polymerase at 10 uM (No inhibition)
Details: not given
Summary of the method: (§1)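 Compound at final 10 µM in a PCR mix: pCI-neo vector template, forward/reverse primers, Tris-HCl pH 8.8 buffer, 2.5 mM MgCl2, 200 µM each dNTP, 1.25 U thermostable polymerase. Run 30 cycles (94/55/72 °C). Products separated on 2% agarose with ethidium bromide and compared to a no-drug water control (~1 kb product); inhibition graded semiquantitatively.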

Chain of DNA polymerase I, thermostable (Thermus aquaticus) (P19821 whole entry): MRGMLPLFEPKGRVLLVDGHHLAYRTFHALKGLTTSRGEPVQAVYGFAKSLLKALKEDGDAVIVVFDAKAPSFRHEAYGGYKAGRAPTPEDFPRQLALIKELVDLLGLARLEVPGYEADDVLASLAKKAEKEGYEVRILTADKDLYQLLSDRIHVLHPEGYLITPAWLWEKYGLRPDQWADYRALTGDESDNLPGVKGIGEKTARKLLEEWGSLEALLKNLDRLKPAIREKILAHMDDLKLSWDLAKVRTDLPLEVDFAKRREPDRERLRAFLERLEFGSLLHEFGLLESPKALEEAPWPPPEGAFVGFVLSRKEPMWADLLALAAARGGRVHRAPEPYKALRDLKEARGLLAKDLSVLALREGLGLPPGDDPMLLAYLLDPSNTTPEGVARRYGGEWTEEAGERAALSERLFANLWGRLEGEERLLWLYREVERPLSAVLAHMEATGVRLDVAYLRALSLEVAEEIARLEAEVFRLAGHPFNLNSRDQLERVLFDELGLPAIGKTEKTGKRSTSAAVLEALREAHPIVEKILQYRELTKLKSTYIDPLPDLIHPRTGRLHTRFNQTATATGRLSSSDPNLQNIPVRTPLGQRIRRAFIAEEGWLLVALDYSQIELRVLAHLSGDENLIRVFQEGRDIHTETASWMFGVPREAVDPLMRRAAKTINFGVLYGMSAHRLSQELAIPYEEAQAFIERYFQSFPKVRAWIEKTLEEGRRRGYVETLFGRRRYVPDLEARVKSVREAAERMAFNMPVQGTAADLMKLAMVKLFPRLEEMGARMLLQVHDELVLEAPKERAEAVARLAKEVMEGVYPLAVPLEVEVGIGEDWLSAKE

Structure (SMILES) | Taq inhibition
CCCN(CCC)CCC(=O)Nc1ccc(NC(=O)CCN(CCC)CCC)c2c1C(=O)c1ccccc1C2=O | inactive

Biological target: DNA polymerase I, thermostable (Thermus aquaticus) (UniProt P19821)
Assay: Inhibition of Taq polymerase at 10 uM (Slight inhibition)
Details: not given
Summary of the method: as §1

Structure (SMILES) | inhibition
O=C1c2c(O)ccc(O)c2C(=O)c2c(NCCNCCO)ccc(NCCNCCO)c21 | Weak inhibition
CN(C)CCC(=O)Nc1ccc(NC(=O)CCN(C)C)c2c1C(=O)c1ccccc1C2=O | Weak inhibition

System: CH1
Assay: Concentration required to inhibit CH1-cell growth by 50%
Type: functional, cell-based
Details: Homo sapiens
Summary of the method: (§2)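 Human ovarian carcinoma cells grown as monolayers in DMEM with 10% FBS, 2 mM glutamine and 0.5 µg/mL hydrocortisone under 6% CO2. 3000–6000 cells per well, attached overnight. Salts dissolved in water, added in quadruplicate at final 0.05, 0.25, 1, 5 and 25 µM for 96 h. Cells fixed with TCA and stained with SRB, absorbance read at 540 nm. IC50 taken from mean absorbance as % of untreated control.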

Structure (SMILES) | IC50 [µM]
C[N+]1(CCC(=O)Nc2ccc(NC(=O)CC[N+]3(C)CCOCC3)c3c2C(=O)c2ccccc2C3=O)CCOCC1 | 1.65
O=C(CCN1CCCCC1)Nc1ccc2c(c1)C(=O)c1ccc(NC(=O)CCN3CCCCC3)cc1C2=O | 5.9
O=C(CN1CCOCC1)Nc1ccc2c(c1)C(=O)c1ccc(NC(=O)CN3CCOCC3)cc1C2=O | 4.15
CN(C)CCC(=O)Nc1ccc(NC(=O)CCN(C)C)c2c1C(=O)c1ccccc1C2=O | 0.04
O=C(CCN1CCOCC1)Nc1ccc(NC(=O)CCN2CCOCC2)c2c1C(=O)c1ccccc1C2=O | 1.95
C[N+]1(CCC(=O)Nc2ccc(NC(=O)CC[N+]3(C)CCCCC3CO)c3c2C(=O)c2ccccc2C3=O)CCCCC1CO (configuration not stated) | 0.54
O=C(CCN1CCN(CCO)CC1)Nc1ccc2c(c1)C(=O)c1ccc(NC(=O)CCN3CCN(CCO)CC3)cc1C2=O | 7.9
O=C(CCN1CCOCC1)Nc1ccc2c(c1)C(=O)c1ccc(NC(=O)CCN3CCOCC3)cc1C2=O | 20
C[N+](C)(C)CCC(=O)Nc1ccc2c(c1)C(=O)c1ccc(NC(=O)CC[N+](C)(C)C)cc1C2=O | 1.9
CCCN(CCC)CCC(=O)Nc1ccc(NC(=O)CCN(CCC)CCC)c2c1C(=O)c1ccccc1C2=O | 0.48
C[N+]1(CCC(=O)Nc2ccc(NC(=O)CC[N+]3(C)CCCCC3)c3c2C(=O)c2ccccc2C3=O)CCCCC1 | 4.3
CCCN(CCC)CCC(=O)Nc1ccc2c(c1)C(=O)c1ccc(NC(=O)CCN(CCC)CCC)cc1C2=O | 1.4
O=C(CN1CCCCC1)Nc1ccc2c(c1)C(=O)c1ccc(NC(=O)CN3CCCCC3)cc1C2=O | 5.05

System: SK-OV-3
Assay: Concentration required to inhibit SKOV-3-cell growth by 50%
Type: functional, cell-based
Details: Homo sapiens
Summary of the method: as §2

Structure (SMILES) | IC50 [µM]
C[N+]1(CCC(=O)Nc2ccc(NC(=O)CC[N+]3(C)CCOCC3)c3c2C(=O)c2ccccc2C3=O)CCOCC1 | 8.5
O=C(CCN1CCCCC1)Nc1ccc2c(c1)C(=O)c1ccc(NC(=O)CCN3CCCCC3)cc1C2=O | 4
O=C(CN1CCOCC1)Nc1ccc2c(c1)C(=O)c1ccc(NC(=O)CN3CCOCC3)cc1C2=O | 4.5
CN(C)CCC(=O)Nc1ccc(NC(=O)CCN(C)C)c2c1C(=O)c1ccccc1C2=O | 0.36
O=C(CCN1CCOCC1)Nc1ccc(NC(=O)CCN2CCOCC2)c2c1C(=O)c1ccccc1C2=O | 21
C[N+]1(CCC(=O)Nc2ccc(NC(=O)CC[N+]3(C)CCCCC3CO)c3c2C(=O)c2ccccc2C3=O)CCCCC1CO (configuration not stated) | 1.5
O=C(CCN1CCN(CCO)CC1)Nc1ccc2c(c1)C(=O)c1ccc(NC(=O)CCN3CCN(CCO)CC3)cc1C2=O | 7
O=C(CCN1CCOCC1)Nc1ccc2c(c1)C(=O)c1ccc(NC(=O)CCN3CCOCC3)cc1C2=O | 9
C[N+](C)(C)CCC(=O)Nc1ccc2c(c1)C(=O)c1ccc(NC(=O)CC[N+](C)(C)C)cc1C2=O | 4.4
CCCN(CCC)CCC(=O)Nc1ccc(NC(=O)CCN(CCC)CCC)c2c1C(=O)c1ccccc1C2=O | 4.5
C[N+]1(CCC(=O)Nc2ccc(NC(=O)CC[N+]3(C)CCCCC3)c3c2C(=O)c2ccccc2C3=O)CCCCC1 | 32.5
CCCN(CCC)CCC(=O)Nc1ccc2c(c1)C(=O)c1ccc(NC(=O)CCN(CCC)CCC)cc1C2=O | 2.4
O=C(CN1CCCCC1)Nc1ccc2c(c1)C(=O)c1ccc(NC(=O)CN3CCCCC3)cc1C2=O | 5

Biological target: DNA polymerase I, thermostable (Thermus aquaticus) (UniProt P19821)
Assay: Inhibition of Taq polymerase at 50 uM (No inhibition)
Details: not given
Summary of the method: (§3)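 Compound at final 50 µM in PCR with pCI-neo template and primers, Tris-HCl pH 8.8 buffer, 2.5 mM MgCl2, 200 µM each dNTP, 1.25 U thermostable polymerase. Run 30 cycles of 94 °C 1 min, 55 °C 1 min, 72 °C 2.5 min. Agarose/ethidium bromide read-out against a water no-drug control, scored semiquantitatively.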

Structure (SMILES) | Taq inhibition
CCCN(CCC)CCC(=O)Nc1ccc(NC(=O)CCN(CCC)CCC)c2c1C(=O)c1ccccc1C2=O | inactive

Biological target: DNA polymerase I, thermostable (Thermus aquaticus) (UniProt P19821)
Assay: Inhibition of Taq polymerase at 50 uM (Total inhibition)
Details: not given
Summary of the method: as §3

Structure (SMILES) | inhibition
O=C1c2c(O)ccc(O)c2C(=O)c2c(NCCNCCO)ccc(NCCNCCO)c21 | Weak inhibition
CN(C)CCC(=O)Nc1ccc(NC(=O)CCN(C)C)c2c1C(=O)c1ccccc1C2=O | Weak inhibition

System: A2780
Assay: Concentration required to inhibit A2780-cell growth by 50%
Type: functional, cell-based
Details: Homo sapiens
Summary of the method: as §2

Structure (SMILES) | IC50 [µM]
C[N+]1(CCC(=O)Nc2ccc(NC(=O)CC[N+]3(C)CCOCC3)c3c2C(=O)c2ccccc2C3=O)CCOCC1 | 0.76
O=C(CCN1CCCCC1)Nc1ccc2c(c1)C(=O)c1ccc(NC(=O)CCN3CCCCC3)cc1C2=O | 1.3
O=C(CN1CCOCC1)Nc1ccc2c(c1)C(=O)c1ccc(NC(=O)CN3CCOCC3)cc1C2=O | 5.9
CN(C)CCC(=O)Nc1ccc(NC(=O)CCN(C)C)c2c1C(=O)c1ccccc1C2=O | 0.016
O=C(CCN1CCOCC1)Nc1ccc(NC(=O)CCN2CCOCC2)c2c1C(=O)c1ccccc1C2=O | 3.7
C[N+]1(CCC(=O)Nc2ccc(NC(=O)CC[N+]3(C)CCCCC3CO)c3c2C(=O)c2ccccc2C3=O)CCCCC1CO (configuration not stated) | 0.38
O=C(CCN1CCN(CCO)CC1)Nc1ccc2c(c1)C(=O)c1ccc(NC(=O)CCN3CCN(CCO)CC3)cc1C2=O | 11
O=C(CCN1CCOCC1)Nc1ccc2c(c1)C(=O)c1ccc(NC(=O)CCN3CCOCC3)cc1C2=O | 4.8
C[N+](C)(C)CCC(=O)Nc1ccc2c(c1)C(=O)c1ccc(NC(=O)CC[N+](C)(C)C)cc1C2=O | 2.25
CCCN(CCC)CCC(=O)Nc1ccc(NC(=O)CCN(CCC)CCC)c2c1C(=O)c1ccccc1C2=O | 0.13
C[N+]1(CCC(=O)Nc2ccc(NC(=O)CC[N+]3(C)CCCCC3)c3c2C(=O)c2ccccc2C3=O)CCCCC1 | 1.75
CCCN(CCC)CCC(=O)Nc1ccc2c(c1)C(=O)c1ccc(NC(=O)CCN(CCC)CCC)cc1C2=O | 0.38
O=C(CN1CCCCC1)Nc1ccc2c(c1)C(=O)c1ccc(NC(=O)CN3CCCCC3)cc1C2=O | 1.65
